This note sets out measurements from ChEMBL document CHEMBL1145901, “A novel ergot alkaloid as a 5-HT(1A) inhibitor produced by Dicyma sp” (J Med Chem, 2003).

For test [1], the target named is T1, 5-hydroxytryptamine receptor 1A (Homo sapiens) (UniProt P08908).
T1 sequence (whole entry): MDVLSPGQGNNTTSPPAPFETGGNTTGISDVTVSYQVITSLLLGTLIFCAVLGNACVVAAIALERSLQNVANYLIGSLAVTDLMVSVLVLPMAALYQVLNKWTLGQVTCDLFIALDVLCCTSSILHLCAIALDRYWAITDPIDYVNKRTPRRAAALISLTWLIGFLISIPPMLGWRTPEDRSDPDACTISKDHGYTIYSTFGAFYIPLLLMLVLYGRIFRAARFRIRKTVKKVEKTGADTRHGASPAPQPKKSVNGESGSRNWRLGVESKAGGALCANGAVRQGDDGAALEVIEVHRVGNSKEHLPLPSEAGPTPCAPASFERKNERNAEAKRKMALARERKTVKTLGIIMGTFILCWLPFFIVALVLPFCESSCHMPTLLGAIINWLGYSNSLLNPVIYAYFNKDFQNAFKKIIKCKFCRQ
As to the kind of experiment: Intrinsic activity for human 5-hydroxytryptamine 1A receptors HEK 293 cell membranes using [35S]GTP gamma-S. It counts as functional. Particulars: HEK293. The gist of the method: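 Membranes from 10^6 HEK293 cells were preincubated with compound for 30 min at 30 °C in 20 mM HEPES pH 7.4 with 3 mM MgCl2, 100 mM NaCl, 10 μM GDP and 0.2 mM ascorbate. [35S]GTPγS (100 pM assay concentration) was then added for 30 min at 30 °C. Nonspecific binding used unlabeled GTPγS. Samples were filtered on GF/B and counted by scintillation. Intrinsic activity is relative to 5-HT; four to seven independent experiments.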

In test [2] the target is 5-hydroxytryptamine receptor 6 (Homo sapiens, UniProt P50406). As to the kind of experiment: Binding affinity against 5-hydroxytryptamine 6 human cloned receptors in HeLa cells using [3H]LSD as radioligand. The class given is cell-based.
5-hydroxytryptamine receptor 6, sequence (P50406 whole entry): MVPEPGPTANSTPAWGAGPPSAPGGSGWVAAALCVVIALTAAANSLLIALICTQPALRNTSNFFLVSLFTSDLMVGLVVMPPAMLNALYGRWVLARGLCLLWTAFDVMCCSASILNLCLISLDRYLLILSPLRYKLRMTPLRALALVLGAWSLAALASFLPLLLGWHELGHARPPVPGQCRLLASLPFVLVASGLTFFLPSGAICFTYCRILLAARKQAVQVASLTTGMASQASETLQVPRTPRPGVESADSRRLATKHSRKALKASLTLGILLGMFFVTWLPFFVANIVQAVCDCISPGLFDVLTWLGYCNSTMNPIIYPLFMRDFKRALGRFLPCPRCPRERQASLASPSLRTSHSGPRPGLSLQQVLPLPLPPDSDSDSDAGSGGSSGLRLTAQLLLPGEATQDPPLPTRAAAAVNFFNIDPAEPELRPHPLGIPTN
Test [3] has as its target T2, 5-hydroxytryptamine receptor 1B (Homo sapiens, UniProt P28222). As to the kind of experiment: Binding affinity against human 5-hydroxytryptamine 1B receptor cloned receptors in CHO cells using [3H]5-CT as radioligand. It counts as cell-based. In short, it runs like this: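 Membranes from CHO cells expressing human 5-HT1B, in 50 mM Tris-HCl pH 7.4 with 0.1% ascorbate, 10 μM pargyline, 0.5 mM EDTA and 10 mM MgCl2. Compound in DMSO was preincubated 15 min at RT, then 10 nM stock [3H]-5-CT was added for 30-45 min at 37 °C. Filtration on PEI-treated GF/C, scintillation counting; 200 μM 5-HT (stock) defined nonspecific binding. Four-parameter IC50, Cheng-Prusoff Ki, mean of at least two determinations.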

The target in test [4] is 5-hydroxytryptamine receptor 7 (Homo sapiens, UniProt P34969). As to the kind of experiment: Binding affinity against 5-hydroxytryptamine 7 human receptors.
5-hydroxytryptamine receptor 7, sequence (P34969 whole entry): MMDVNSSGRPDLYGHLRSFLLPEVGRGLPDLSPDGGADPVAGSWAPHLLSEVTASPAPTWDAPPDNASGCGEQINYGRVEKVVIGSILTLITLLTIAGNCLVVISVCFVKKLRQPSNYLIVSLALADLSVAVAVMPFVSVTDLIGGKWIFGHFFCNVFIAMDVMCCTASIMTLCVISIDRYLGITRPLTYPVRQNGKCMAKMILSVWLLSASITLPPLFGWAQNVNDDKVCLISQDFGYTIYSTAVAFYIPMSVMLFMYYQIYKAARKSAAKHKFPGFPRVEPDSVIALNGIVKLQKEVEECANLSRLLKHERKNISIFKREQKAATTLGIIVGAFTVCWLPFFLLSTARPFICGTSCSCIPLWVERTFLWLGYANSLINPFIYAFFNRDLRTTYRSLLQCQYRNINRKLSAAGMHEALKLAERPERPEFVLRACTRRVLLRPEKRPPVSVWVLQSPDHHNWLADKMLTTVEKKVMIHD
Test [5] deals with T3, 5-hydroxytryptamine receptor 1A (Homo sapiens, UniProt P08908).
T3 sequence (P08908 whole entry): T1 sequence (whole entry)
Description: Binding affinity against 5-hydroxytryptamine 1A human cloned receptors in HEK293 cells. It counts as cell-based. In short, it runs like this: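 Human 5-HT1A stably expressed in HEK 293 cells. Membranes were homogenised in ice-cold 50 mM Tris (pH 7.7 at 25 °C) and stored at -70 °C. Binding was measured as displacement of [3H]-8-OH-DPAT. IC50 came from a four-parameter logistic fit of cpm and was converted to Ki by Cheng-Prusoff. Values are the mean of at least two determinations.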

Test [6] addresses T4, 5-hydroxytryptamine receptor 2C (Homo sapiens, UniProt P28335).
T4 sequence (P28335 whole entry): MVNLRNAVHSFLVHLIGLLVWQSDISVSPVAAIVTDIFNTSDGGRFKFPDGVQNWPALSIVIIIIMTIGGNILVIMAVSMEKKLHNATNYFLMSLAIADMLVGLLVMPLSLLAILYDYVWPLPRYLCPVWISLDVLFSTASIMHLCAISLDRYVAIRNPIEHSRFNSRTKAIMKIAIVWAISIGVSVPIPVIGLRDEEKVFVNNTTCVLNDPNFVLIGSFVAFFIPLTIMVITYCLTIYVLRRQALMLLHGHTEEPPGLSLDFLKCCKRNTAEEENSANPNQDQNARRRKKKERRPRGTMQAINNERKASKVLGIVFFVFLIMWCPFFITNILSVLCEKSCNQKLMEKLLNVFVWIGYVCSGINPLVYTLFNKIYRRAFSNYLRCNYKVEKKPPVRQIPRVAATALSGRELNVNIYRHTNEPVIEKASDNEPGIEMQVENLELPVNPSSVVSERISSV
As to the kind of experiment: Binding affinity against 5-hydroxytryptamine 2C receptor human cloned receptors in HEK 293 cells using [3H]mesulergine as radioligand. It counts as cell-based, HEK293.

The target of test [7] is T5, 5-hydroxytryptamine receptor 2A (Homo sapiens, UniProt P28223). Description: Binding affinity against 5-hydroxytryptamine 2A receptor human cloned receptors in HEK 293 cells using [3H]ketanserin as radioligand. The class given is cell-based, HEK293.
T5 sequence (P28223 whole entry): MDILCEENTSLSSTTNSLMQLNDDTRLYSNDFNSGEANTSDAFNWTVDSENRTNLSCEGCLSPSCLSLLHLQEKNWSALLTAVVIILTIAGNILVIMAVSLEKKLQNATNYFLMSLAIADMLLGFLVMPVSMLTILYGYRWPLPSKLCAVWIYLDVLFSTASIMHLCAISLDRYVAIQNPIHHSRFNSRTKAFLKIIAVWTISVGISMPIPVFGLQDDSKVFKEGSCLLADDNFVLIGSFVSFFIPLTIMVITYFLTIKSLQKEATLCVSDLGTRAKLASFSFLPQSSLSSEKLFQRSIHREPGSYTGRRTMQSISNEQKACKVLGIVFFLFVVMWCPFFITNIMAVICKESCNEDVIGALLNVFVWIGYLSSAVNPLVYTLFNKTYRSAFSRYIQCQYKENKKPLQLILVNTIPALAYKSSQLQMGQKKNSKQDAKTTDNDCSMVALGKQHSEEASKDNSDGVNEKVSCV
The target of test [8] is T2, 5-hydroxytryptamine receptor 1B. As to the kind of experiment: Binding affinity against human 5-hydroxytryptamine 1B receptor cloned receptors in CHO cells. The class given is cell-based. In short, it runs like this: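 Human 5-HT1B-expressing CHO cell membranes were homogenized in ice-cold 50 mM Tris (pH 7.7) and stored at -70 °C. They were resuspended in 50 mM Tris-HCl pH 7.4 containing 0.1% ascorbate, 10 μM pargyline, 0.5 mM EDTA and 10 mM MgCl2. Compound in DMSO was preincubated with membranes for 15 min at RT. [3H]-5-CT (added from 10 nM) was then incubated 30-45 min at 37 °C. Samples were filtered and counted by scintillation. Nonspecific binding used 5-HT. IC50 came from a four-parameter fit; Ki by Cheng-Prusoff. Results are means of ≥2 determinations.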

Test [9] concerns the target T5, 5-hydroxytryptamine receptor 2A. Description: Binding affinity against 5-hydroxytryptamine 2A receptor human cloned receptorswithouteffect in HEK 293 cells using [3H]ketanserin as radioligand. The class given is cell-based, HEK293.
Test [10] addresses T3, 5-hydroxytryptamine receptor 1A. Description: (§1) Binding affinity against human 5-hydroxytryptamine 1A receptors HEK 293 cell membranes using [35S]GTP gamma-S. The class given is functional, HEK293.
Test [11] addresses T1, 5-hydroxytryptamine receptor 1A (Homo sapiens). The description is as §1. It counts as functional. The settings on record: HEK293.
Test [12] has as its target T4, 5-hydroxytryptamine receptor 2C. Description: Binding affinity against 5-hydroxytryptamine 2C receptor human cloned receptorswithouteffect in HEK 293 cells using [3H]mesulergine as radioligand. It counts as cell-based, HEK293. The gist of the method:
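Filtration binding on membranes from cells stably expressing the human cloned receptor, homogenized in ice-cold 50 mM Tris (pH 7.7). Assay buffer was 50 mM Tris-HCl pH 7.4 with 0.1% ascorbic acid, 10 μM pargyline, 0.5 mM EDTA and 10 mM MgCl2. Compound in DMSO was preincubated 15 min at room temperature, then radioligand was added for 30-45 min at 37 °C. Read-out was scintillation counting. IC50 came from a four-parameter logistic fit and Ki from Cheng-Prusoff; values are the mean of at least two determinations.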

In test [13] the target is T3, 5-hydroxytryptamine receptor 1A. Description: Binding affinity against 5-hydroxytryptamine 1A human cloned receptors in HEK293 cells using [3H]8-OH-DPAT as radioligand. It counts as cell-based.
Test [14] addresses D(2) dopamine receptor (Homo sapiens, UniProt P14416). Description: Binding affinity against human Dopamine receptor D2 in CHO cells using [125I]iodosulpiride. It counts as cell-based.
The target in test [15] is T2, 5-hydroxytryptamine receptor 1B. Description: Binding affinity against cloned human 5-hydroxytryptamine 1B receptor in CHO cells using [3H]5-CT as radioligand. It counts as cell-based.

The structures appear in SMILES notation. A value given as a limit tells only on which side of the number the result lay.

T2 sequence (P28222 whole entry): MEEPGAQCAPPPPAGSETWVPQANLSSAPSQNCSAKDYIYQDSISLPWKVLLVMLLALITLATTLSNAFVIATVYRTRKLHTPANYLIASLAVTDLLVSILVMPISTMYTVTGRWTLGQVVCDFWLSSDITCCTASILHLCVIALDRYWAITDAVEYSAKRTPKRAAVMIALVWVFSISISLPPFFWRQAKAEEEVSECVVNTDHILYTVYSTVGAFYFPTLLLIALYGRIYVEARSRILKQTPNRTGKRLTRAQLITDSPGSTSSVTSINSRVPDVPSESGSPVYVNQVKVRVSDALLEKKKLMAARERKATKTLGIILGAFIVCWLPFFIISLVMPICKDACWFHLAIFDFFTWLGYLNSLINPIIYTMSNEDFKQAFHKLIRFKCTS
D(2) dopamine receptor, sequence (P14416 whole entry): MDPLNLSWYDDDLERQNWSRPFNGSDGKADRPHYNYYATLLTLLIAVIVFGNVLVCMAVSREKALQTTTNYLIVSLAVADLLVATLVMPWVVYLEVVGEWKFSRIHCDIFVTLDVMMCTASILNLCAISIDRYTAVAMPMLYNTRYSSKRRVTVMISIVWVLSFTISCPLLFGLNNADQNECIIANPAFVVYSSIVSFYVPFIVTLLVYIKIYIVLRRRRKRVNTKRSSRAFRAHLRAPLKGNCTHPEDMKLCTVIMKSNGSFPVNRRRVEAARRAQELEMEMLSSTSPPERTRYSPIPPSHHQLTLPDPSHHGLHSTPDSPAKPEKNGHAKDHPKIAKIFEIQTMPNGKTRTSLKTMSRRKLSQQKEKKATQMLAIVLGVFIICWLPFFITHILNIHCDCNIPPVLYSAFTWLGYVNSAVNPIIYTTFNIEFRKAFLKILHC

In test [1], `NCCc1c[nH]c2ccc(O)cc12` registered an Intrinsic activity of 1.

As to `NCCCC1(CCCN)CCc2cccc(O)c2C1`, the inhibition constant (Ki) is 126 nM in test [2]; 316 nM in [3]; 3.16 nM in [4]; 2 nM in test [5]; 12600 nM in test [6]; 10000 nM in test [7].

With `NCCc1c[nH]c2ccc(C(N)=O)cc12`, the values for the Ki in test [2], in test [8] and in [7] were 1000 nM, 1.26 nM and greater than 5010 nM, respectively.

Consider `CC(C)C[C@H]1C(=O)N[C@@H](Cc2ccccc2)[C@]2(O)O[C@@](C)(NC(=O)[C@@H]3C=C4c5cccc6[nH]cc(c56)C[C@H]4N(C)C3)C(=O)N12`, for which the Ki is 50.1 nM in [2]; 15.8 nM in test [9]; 15.8 nM in test [12]; 6.31 nM in test [4]; 0.0631 nM in [13]; 3.16 nM in test [14]. Besides, affinity in test [15] was put at a Ki of 3.16 nM. The same molecule gave an EC50 in test [10] of 2 nM. The molecule also came in with an Intrinsic activity in [1] of 1.11. This molecule displayed an Emax in test [11] of 229. Further, in test [11], the Stimulation turned out to be 138.

`CN1CCN(c2cc3c(cc2Cl)CCN3C(=O)Nc2ccc(-c3ccncc3)c3ccccc23)CC1`: the half-maximal effective concentration (EC50) in [10] is 19.1 nM. The molecule also had an Intrinsic activity in [1] of 0.33. In [11], this molecule came in with an Emax of 144 and a Stimulation of 42%.
